The text below walks through data of ChEMBL document CHEMBL1132296, “Anticonvulsant and sodium channel-blocking properties of novel 10,11-dihydro-5H-dibenz[b,f]azepine-5-carboxamide derivatives” (J Med Chem, 1999).

The species named for assay [1] is Rattus norvegicus. As to the kind of experiment: Compound was tested for anticonvulsant activity against MES-induced seizures in rat. Details: concentration or dose not given beside the values.
The subject of assay [2] is Rattus norvegicus. As to the kind of experiment: t max for anticonvulsant activity was tested in rats intraperitoneally. It counts as functional, organism-based.
Assay [3] relates to Rattus norvegicus. The experiment in a line: Compound was tested intraperitoneally for anticonvulsant activity against MES-induced seizures in rat by MES test. The assay is classed as functional. The following applies: ip. The method in brief:
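Intraperitoneal dosing to rats, MES given at t_max. Corneal electrodes after oxibuprocaine eye drops; abolition of hindleg tonic extensor component as endpoint. 5–8 rats/group; ED50 from logistic equation fit.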

Assay [4] addresses T1, Sodium channel alpha subunits; brain (Types I, II, III) (Rattus norvegicus) (UniProt P04775+P04774+P08104). The experiment in a line: Percent inhibition of 22Na+ uptake by voltage sensitive sodium channel of rat cortical synaptosomes at 100 uM. It counts as functional, subcellular.
The target in assay [5] is Sodium channel alpha subunits; brain (Types I, II, III) (Rattus norvegicus, UniProt P04775+P04774+P08104). As to the kind of experiment: Displacement of [3H]BTX from voltage-gated sodium channel of rat cortical synaptosomes. It counts as subcellular.
The test system of assay [6] is Rattus norvegicus. The experiment in a line: Protective index value of the compound, given by intraperitoneally (TD50/ED50). It counts as functional. The essentials:
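Ratio TD50/ED50 from intraperitoneal rotarod and MES tests in rats. Both values come from logistic fits, 5–8 rats/group.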

Assay [7] concerns the target T1, Sodium channel alpha subunits; brain (Types I, II, III) (Rattus norvegicus). As to the kind of experiment: Percent inhibition of 22Na+ uptake by voltage sensitive sodium channel of rat cortical synaptosomes at 300 uM. The assay is classed as functional, subcellular.
The species named for assay [8] is Rattus norvegicus. The experiment in a line: Protective index value of the compound, given by gastric tube (TD50/ED50). The assay is classed as functional, Stomach. The method in brief:
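Ratio TD50/ED50 from oral (gastric tube) rotarod and MES tests in rats at t_max. Both values come from logistic fits, 5–8 rats/group.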

The test system of assay [9] is Rattus norvegicus. The experiment in a line: t max was for the anticonvulsant effect was tested in rats administered by gastric tube; t max. The assay is classed as functional, organism-based. The following applies: Stomach.
The subject of assay [10] is Rattus norvegicus. As to the kind of experiment: Compound was tested intraperitoneally for anticonvulsant activity by rotarod test. The assay is classed as functional. The following applies: ip. The essentials:
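Rats trained to stay 3 min on a 5-cm rod rotating at 6 rpm. Next day, compound ip in DMSO (2 mL/kg), placed on rod 15 min later at 6 rpm. Deficit = failure to hold equilibrium 1 min in each of three trials. 5–8 rats/group; TD50 from logistic fit.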

The subject of assay [11] is Rattus norvegicus. As to the kind of experiment: Compound was tested for anticonvulsant activity administered by gastric tube in rat by MES test. The assay is classed as functional. The essentials:
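Rats, oral by gastric tube, tested at t_max. Rats were pre-screened in a first MES session through corneal electrodes after oxibuprocaine eye drops, and only typical tonic–clonic convulsers were kept. Next day, compound or vehicle, then MES sessions 2 or 4 h and 6, 8 or 12 h post-dose. Endpoint was abolition of hindleg tonic extension. 5–8 rats/group; ED50 from logistic fit.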

Assay [12] has as its system Rattus norvegicus. The experiment in a line: Compound was tested for anticonvulsant activity administered by gastric tube in rat by rotarod test. It counts as functional. For orientation: In the rotarod test animals must keep their balance on a rotating rod.
Assay [13] addresses T1, Sodium channel alpha subunits; brain (Types I, II, III) (Rattus norvegicus). The experiment in a line: Percent inhibition of 22Na+ uptake by voltage sensitive sodium channel of rat cortical synaptosomes at 30 uM. It counts as functional, subcellular.
For assay [14] the target is unchanged. The following applies: 300 uM.

SMILES strings stand for the structures.

T1 sequence (P04775 whole entry, looked up, other chains not shown): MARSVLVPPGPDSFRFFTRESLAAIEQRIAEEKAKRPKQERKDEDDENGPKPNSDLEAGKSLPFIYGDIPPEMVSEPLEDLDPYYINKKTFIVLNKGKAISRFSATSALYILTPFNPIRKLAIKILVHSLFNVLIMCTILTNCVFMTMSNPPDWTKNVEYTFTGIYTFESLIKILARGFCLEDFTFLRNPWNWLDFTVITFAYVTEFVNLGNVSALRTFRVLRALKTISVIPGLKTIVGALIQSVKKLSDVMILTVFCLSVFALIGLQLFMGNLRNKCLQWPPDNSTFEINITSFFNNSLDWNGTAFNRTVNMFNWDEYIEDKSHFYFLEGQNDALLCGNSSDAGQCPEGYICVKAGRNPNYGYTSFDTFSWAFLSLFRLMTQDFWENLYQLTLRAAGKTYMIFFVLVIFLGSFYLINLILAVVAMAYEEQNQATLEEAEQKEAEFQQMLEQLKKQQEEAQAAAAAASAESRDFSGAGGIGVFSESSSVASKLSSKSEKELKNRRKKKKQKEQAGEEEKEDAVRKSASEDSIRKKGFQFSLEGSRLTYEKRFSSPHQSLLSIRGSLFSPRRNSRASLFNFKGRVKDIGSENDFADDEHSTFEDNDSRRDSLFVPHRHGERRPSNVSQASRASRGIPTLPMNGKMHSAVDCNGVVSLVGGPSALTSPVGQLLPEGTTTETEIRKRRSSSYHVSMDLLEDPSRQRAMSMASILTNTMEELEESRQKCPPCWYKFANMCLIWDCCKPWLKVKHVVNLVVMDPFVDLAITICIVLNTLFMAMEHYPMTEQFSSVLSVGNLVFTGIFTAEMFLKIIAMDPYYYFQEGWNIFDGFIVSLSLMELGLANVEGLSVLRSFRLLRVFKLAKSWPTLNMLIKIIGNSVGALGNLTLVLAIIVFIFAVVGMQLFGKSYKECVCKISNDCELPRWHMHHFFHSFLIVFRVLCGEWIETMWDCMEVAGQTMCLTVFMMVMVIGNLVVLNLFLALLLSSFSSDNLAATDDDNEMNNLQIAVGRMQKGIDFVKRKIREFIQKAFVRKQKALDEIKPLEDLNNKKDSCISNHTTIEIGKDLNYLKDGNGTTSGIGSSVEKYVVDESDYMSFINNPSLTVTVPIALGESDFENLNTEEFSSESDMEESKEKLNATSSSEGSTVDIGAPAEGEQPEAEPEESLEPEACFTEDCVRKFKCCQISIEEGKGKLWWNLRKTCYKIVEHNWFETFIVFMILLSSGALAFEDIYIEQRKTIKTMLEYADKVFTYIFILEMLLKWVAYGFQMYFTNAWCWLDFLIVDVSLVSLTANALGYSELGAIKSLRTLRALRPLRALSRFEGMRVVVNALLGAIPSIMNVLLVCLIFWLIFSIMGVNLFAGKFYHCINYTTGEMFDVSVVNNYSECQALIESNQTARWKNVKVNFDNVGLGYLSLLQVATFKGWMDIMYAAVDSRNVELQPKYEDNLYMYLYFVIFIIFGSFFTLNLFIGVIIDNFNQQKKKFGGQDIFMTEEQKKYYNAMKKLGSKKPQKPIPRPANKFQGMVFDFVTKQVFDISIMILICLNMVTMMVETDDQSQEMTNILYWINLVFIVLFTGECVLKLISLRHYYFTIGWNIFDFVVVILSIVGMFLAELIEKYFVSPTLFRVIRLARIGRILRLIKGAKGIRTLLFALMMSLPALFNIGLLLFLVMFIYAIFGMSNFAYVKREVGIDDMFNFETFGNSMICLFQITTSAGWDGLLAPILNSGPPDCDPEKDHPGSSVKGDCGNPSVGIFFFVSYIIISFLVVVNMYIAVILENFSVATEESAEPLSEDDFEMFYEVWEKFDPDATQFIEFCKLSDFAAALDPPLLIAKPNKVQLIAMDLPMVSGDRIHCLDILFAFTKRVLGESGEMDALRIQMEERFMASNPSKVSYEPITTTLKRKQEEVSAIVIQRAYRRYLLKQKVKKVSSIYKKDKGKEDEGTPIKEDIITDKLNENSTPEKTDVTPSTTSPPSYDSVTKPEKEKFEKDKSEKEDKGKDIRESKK
T1 sequence (P08104 whole entry, looked up, other chains not shown): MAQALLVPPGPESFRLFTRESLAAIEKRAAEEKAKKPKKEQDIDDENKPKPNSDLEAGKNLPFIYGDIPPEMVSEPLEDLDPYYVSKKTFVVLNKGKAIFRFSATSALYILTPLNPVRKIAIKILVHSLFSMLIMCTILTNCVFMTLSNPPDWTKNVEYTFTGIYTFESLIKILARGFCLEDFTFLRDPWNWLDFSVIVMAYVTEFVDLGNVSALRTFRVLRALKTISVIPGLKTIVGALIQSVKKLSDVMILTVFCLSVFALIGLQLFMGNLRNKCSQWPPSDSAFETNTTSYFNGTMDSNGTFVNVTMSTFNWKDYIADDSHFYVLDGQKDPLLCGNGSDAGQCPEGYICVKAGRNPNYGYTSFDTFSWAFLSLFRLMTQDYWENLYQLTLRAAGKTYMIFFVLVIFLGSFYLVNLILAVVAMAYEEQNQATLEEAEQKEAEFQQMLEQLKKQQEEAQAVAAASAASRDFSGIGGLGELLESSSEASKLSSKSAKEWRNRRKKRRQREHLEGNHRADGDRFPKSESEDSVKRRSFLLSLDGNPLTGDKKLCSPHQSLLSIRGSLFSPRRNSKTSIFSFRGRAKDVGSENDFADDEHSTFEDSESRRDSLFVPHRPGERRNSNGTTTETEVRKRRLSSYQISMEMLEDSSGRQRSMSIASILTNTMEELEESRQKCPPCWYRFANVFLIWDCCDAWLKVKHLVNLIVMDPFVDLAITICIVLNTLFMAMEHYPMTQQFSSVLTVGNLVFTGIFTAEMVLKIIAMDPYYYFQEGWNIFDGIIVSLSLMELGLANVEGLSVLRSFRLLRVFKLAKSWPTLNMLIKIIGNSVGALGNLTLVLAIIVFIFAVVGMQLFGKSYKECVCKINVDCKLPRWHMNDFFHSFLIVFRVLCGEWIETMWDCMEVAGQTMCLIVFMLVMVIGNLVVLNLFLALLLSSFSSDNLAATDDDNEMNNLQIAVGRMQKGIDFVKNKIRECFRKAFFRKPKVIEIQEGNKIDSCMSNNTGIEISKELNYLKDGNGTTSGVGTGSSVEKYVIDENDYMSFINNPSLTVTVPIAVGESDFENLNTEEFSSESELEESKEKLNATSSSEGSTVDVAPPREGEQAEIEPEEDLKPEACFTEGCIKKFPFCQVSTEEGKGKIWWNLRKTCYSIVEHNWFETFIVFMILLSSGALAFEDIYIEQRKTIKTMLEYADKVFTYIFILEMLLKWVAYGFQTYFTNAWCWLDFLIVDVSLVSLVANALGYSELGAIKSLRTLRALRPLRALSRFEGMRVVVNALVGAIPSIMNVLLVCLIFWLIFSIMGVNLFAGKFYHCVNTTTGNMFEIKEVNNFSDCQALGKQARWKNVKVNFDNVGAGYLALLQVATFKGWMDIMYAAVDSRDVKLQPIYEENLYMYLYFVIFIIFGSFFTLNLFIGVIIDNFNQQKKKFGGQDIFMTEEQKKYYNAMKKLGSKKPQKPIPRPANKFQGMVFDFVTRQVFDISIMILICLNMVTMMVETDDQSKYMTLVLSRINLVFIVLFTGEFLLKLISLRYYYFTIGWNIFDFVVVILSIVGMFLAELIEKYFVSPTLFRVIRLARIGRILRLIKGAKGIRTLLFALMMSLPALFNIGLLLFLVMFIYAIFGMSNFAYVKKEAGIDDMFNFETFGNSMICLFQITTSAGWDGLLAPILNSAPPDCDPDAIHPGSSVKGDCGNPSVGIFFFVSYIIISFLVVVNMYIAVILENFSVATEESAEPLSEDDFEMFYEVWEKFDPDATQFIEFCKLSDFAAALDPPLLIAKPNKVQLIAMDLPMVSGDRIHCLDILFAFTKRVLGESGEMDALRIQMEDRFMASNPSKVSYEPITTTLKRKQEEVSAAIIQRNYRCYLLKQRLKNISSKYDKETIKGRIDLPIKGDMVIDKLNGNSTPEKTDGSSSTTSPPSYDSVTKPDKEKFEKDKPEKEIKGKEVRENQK

In the case of `NC(=O)N1c2ccccc2CC(OC(=O)CBr)c2ccccc21` (centres undefined), the Protection in the assay listed under Rattus norvegicus [1] came to 15.1%.

For `CCCC(CC)C(=O)OC1Cc2ccccc2N(C(N)=O)c2ccccc21` (centres undefined), the Protection in the assay listed under Rattus norvegicus [1] is -12.8%.

As to `CC(C)(C)C(=O)OC1Cc2ccccc2N(C(N)=O)c2ccccc21` (centres undefined), the Protection in the assay filed under Rattus norvegicus [1] worked out at 6.5%.

On to `CC(Cl)C(=O)OC1Cc2ccccc2N(C(N)=O)c2ccccc21` (centres undefined), for which the Protection in the assay filed under Rattus norvegicus [1] was determined as 3.9%.

In the case of `CCOC(=O)OC1Cc2ccccc2N(C(N)=O)c2ccccc21` (centres undefined), the Protection in the assay filed under Rattus norvegicus [1] amounted to 18.3%.

As to `NC(=O)N1c2ccccc2CC(OC(=O)Cc2ccc([N+](=O)[O-])cc2)c2ccccc21` (centres undefined), the Protection in the assay listed under Rattus norvegicus [1] was found to be 13.8%.

In the case of `CC(=O)O[C@@H]1Cc2ccccc2N(C(N)=O)c2ccccc21`, the Tmax in the assay on Rattus norvegicus [2] came to 60 min; with Rattus norvegicus [9] it was 480 min. Moreover, the results for the ED50 with Rattus norvegicus [3] and in the assay with Rattus norvegicus [11] were 18 mg/kg and 10.9 mg/kg, respectively. Further, the Protection in the assay listed under Rattus norvegicus [1] is 5.9%. The values for the inhibition in [4], in assay [7] and in assay [13] were 57.7%, 73.2% and 17.9%, respectively. In [5], this molecule showed a concentration for half-maximal inhibition (IC50) of 113 µM. The figures for the Protective index in the assay with Rattus norvegicus [6] and in the assay filed under Rattus norvegicus [8] were 7.5 and over 91.7, respectively. Further, the TD50 with Rattus norvegicus [10] was 135 mg/kg; with Rattus norvegicus [12], over 1000 mg/kg.

For the molecule `CC(=O)OC1Cc2ccccc2N(C(N)=O)c2ccccc21` (centres undefined), the Tmax in the assay on Rattus norvegicus [2] was 5 min; in the assay with Rattus norvegicus [9], 120 min. The figures for the ED50 in the assay with Rattus norvegicus [3] and in the assay on Rattus norvegicus [11] were 13.1 mg/kg and 13.5 mg/kg, respectively. Further, the Protection in the assay filed under Rattus norvegicus [1] came out at 54.4%. In addition, the values for the inhibition in assay [4], in assay [7] and in assay [13] were 61.8%, 82.1% and 42.2%, respectively. In [5], this molecule returned an IC50 of 141 µM. The results for the Protective index in the assay with Rattus norvegicus [6] and in the assay filed under Rattus norvegicus [8] were 9.9 and 31.7, respectively. In addition, the results for the TD50 in the assay with Rattus norvegicus [10] and with Rattus norvegicus [12] were 130 mg/kg and 428 mg/kg, respectively.

`NC(=O)N1c2ccccc2CC(OC=O)c2ccccc21` (centres undefined): the Protection in the assay listed under Rattus norvegicus [1] stood at 32.1%.

As for `CC(=O)O[C@H]1Cc2ccccc2N(C(N)=O)c2ccccc21` [ESLICARBAZEPINE ACETATE], the Tmax with Rattus norvegicus [2] worked out at 15 min; in the assay with Rattus norvegicus [9], 120 min. The ED50 turned out to be 6.3 mg/kg in the assay on Rattus norvegicus [3] and 4.7 mg/kg in the assay with Rattus norvegicus [11]. Moreover, the Protection in the assay listed under Rattus norvegicus [1] amounted to 100%. For the same molecule, the inhibition came to 73.4% in assay [4], 95.6% in [7] and 52.6% in [13]. This molecule also displayed an IC50 in assay [5] of 138 µM. Moreover, the Protective index with Rattus norvegicus [6] came out at 12.5; in the assay filed under Rattus norvegicus [8], 76.3. The TD50 worked out at 78.6 mg/kg with Rattus norvegicus [10] and 359 mg/kg with Rattus norvegicus [12].

Regarding `CCCC(CCC)C(=O)OC1Cc2ccccc2N(C(N)=O)c2ccccc21` (centres undefined), the Protection in the assay listed under Rattus norvegicus [1] was 0.2%.

Regarding `NC(=O)N1c2ccccc2C[C@H](O)c2ccccc21` [ESLICARBAZEPINE], the Tmax with Rattus norvegicus [2] was determined as 30 min. Besides, the ED50 with Rattus norvegicus [3] stood at 17.1 mg/kg. In the assay with Rattus norvegicus [10], the TD50 stood at 96.6 mg/kg.

In the case of `NC(=O)N1c2ccccc2C=Cc2ccccc21` [CARBAMAZEPINE], the results for the Tmax in the assay with Rattus norvegicus [2] and in the assay on Rattus norvegicus [9] were 15 min and 120 min, respectively. Besides, the ED50 in the assay on Rattus norvegicus [3] amounted to 3.4 mg/kg; in the assay on Rattus norvegicus [11], 5.4 mg/kg. Also, the inhibition amounted to 44.3% in assay [4], 64.8% in assay [7] and 22.6% in assay [13]. In addition, the IC50 in assay [5] turned out to be 210 µM. Further, the values for the TD50 in the assay on Rattus norvegicus [10] and in the assay on Rattus norvegicus [12] were 27.4 mg/kg and 251 mg/kg, respectively.

As for `NC(=O)N1c2ccccc2CC(OC(=O)c2ccccc2)c2ccccc21` (centres undefined), the Protection in the assay filed under Rattus norvegicus [1] amounted to 17.2%.

With `CCCCCCCCCCCCCCCCCC(=O)OC1Cc2ccccc2N(C(N)=O)c2ccccc21` (centres undefined), the Protection in the assay filed under Rattus norvegicus [1] is 0.8%.

`CCC(=O)OC1Cc2ccccc2N(C(N)=O)c2ccccc21` (centres undefined): the Protection in the assay listed under Rattus norvegicus [1] turned out to be 40.6%.

With `NC(=O)N1c2ccccc2CC(O)c2ccccc21` (centres undefined) [LICARBAZEPINE], the Tmax in the assay on Rattus norvegicus [2] amounted to 15 min. The molecule further displayed an ED50 with Rattus norvegicus [3] of 14.6 mg/kg. Further, the TD50 in the assay on Rattus norvegicus [10] amounted to 89.3 mg/kg.

Consider `CCCC(=O)OC1Cc2ccccc2N(C(N)=O)c2ccccc21` (centres undefined), for which the Protection in the assay filed under Rattus norvegicus [1] stood at 34.2%.

On to `COc1ccc(CC(=O)OC2Cc3ccccc3N(C(N)=O)c3ccccc32)cc1` (centres undefined), for which the Protection in the assay listed under Rattus norvegicus [1] turned out to be 8.1%.

For the molecule `NC(=O)N1c2ccccc2C[C@@H](O)c2ccccc21`, the Tmax with Rattus norvegicus [2] stood at 30 min. Also, in the assay on Rattus norvegicus [3], the 50% effect level (ED50) was put at a dose of 17.9 mg/kg. The molecule further showed a TD50 in the assay on Rattus norvegicus [10] of 97.4 mg/kg.

Take `CC(=O)Oc1ccccc1C(=O)OC1Cc2ccccc2N(C(N)=O)c2ccccc21` (centres undefined): the Protection in the assay filed under Rattus norvegicus [1] amounted to 10.2%.

As to `NC(=O)N1c2ccccc2CC(OC(=O)CCl)c2ccccc21` (centres undefined), the Protection in the assay listed under Rattus norvegicus [1] amounted to 0.5%.

`NC(=O)N1c2ccccc2CC(OC(=O)c2cccnc2)c2ccccc21` (centres undefined): the Protection in the assay filed under Rattus norvegicus [1] is 32.8%.

Turning to `NC(=O)N1c2ccccc2CC(=O)c2ccccc21` [OXCARBAZEPINE], the Tmax worked out at 5 min in the assay on Rattus norvegicus [2] and 120 min in the assay with Rattus norvegicus [9]. Moreover, the figures for the 50% effective dose (ED50) in the assay on Rattus norvegicus [3] and with Rattus norvegicus [11] were 6.1 mg/kg and 10 mg/kg, respectively. The inhibition in [14] came to 76.2%; in assay [4], 50.2%; in [13] it was 31.2%. Moreover, the IC50 in assay [5] is 161 µM. For the same molecule, the TD50 with Rattus norvegicus [10] was 40.1 mg/kg; with Rattus norvegicus [12] it was over 1000 mg/kg.

As usually defined, the ED50 is the midpoint of the dose-response relation. In general, inhibition refers to how much of the control response was suppressed. Broadly, the IC50 is the midpoint of a concentration-inhibition curve. What is called TD50 is the dose at which the toxic effect under study appears in half of the subjects.
